Consider 13 molecules from PubChem BioAssay.

Assay [1] can be described thus: inhibitors of TNFa-induced NFkB p65 translocation, primary screen, imaging, HUVEC, MLSMR starter and 10KST1 sets (AID 438;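 active = inhibition above 20% together with a positive visual image hit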;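 also: compound added about 3h40 before a 20 min TNFalpha stimulation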;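 as to inhibition: signal is the nuclear over cytoplasmic p65 intensity ratio per well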). Particulars: HUVEC TNFa-induced p65 nuclear translocation; cell count: measured here: nuclei count (cytotoxicity indicator), at 2.08 µM; inhibition: at 2 µM, stronger effect = higher value, 0% TNFa-plus-vehicle, 100% no-TNFa wells.
The nature of assay [2]: inhibitors of mutant huntingtin aggregation, primary screen, imaging, exon1htt(103Q)mCFP cells, high-content imaging (AID 483).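 Also: compound exposure lasted 3 days before fixation.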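 As to nuclei count: percent of the per-plate median nuclei count of sample wells.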 The conditions noted are these: exon1htt(103Q)mCFP cell line, aggregate imaging, at 2 µM; inhibition of aggregation: stronger effect = higher value; nuclei count: measured here: cell count, toxicity.
Assay [3] is described as follows: inhibitors of E-selectin induction by TNFa, primary screen, imaging, HUVEC, immunofluorescence, MLSMR starter and 10KST1 sets (AID 487;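 active = visually confirmed hit in the image check and inhibition above 20%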;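 as to inhibition: signal is fraction of cell area covered by stained E-selectin grains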;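 as to nuclei count: 100% = median nuclei count of all wells on the same plate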). The conditions noted are these: HUVEC TNFalpha-induced E-selectin immunofluorescence imaging, at 2 µM; inhibition: stronger effect = higher value; nuclei count: measured here: cell number, toxicity.
The target of assay [4] is Voltage-gated potassium channel subunit beta-2 (Rattus norvegicus) (UniProt P62483). The experiment in a line: KvBeta enzyme negative modulators, primary screen, biochemical, NADPH fluorescence (AID 622;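 active = fluorescence slope higher than the sample average by over 3 SD, cut at about -0.22 in these data, passing the limit was not always enough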;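 also: slope of raw intensity against log time taken from 70 to 1610 s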). Particulars: recombinant KvBeta, 4-cyanobenzaldehyde reduction, at 10 µM, stronger effect = higher value.
Assay [5] has the same target. The experiment in a line: KvBeta positive modulators, primary screen, biochemical, NADPH fluorescence (AID 623;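 active = NADPH fluorescence slope more negative than the mean of all samples by about 3 SD, 99.7% confidence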;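 also: fluorescence intensity change per second fitted from 20 to 320 s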). The conditions noted are these: Recombinant KvBeta, NADPH fluorescence decrease slope, 10 min; at 10 µM; stronger effect = lower value.
Assay [6] addresses Muscarinic acetylcholine receptor M4 (Homo sapiens) (UniProt P08173). In words: compounds altering M4/GIRK thallium flux, either direction, primary screen, M4 allosteric agonist project, cell-based, HEK293 M4/GIRK, BTC-AM (AID 625;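 active = fluorescence slope after compound addition differing from the mean of all tested samples at 99.7% confidence, mostly higher but some lower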;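 also: thallium influx through GIRK channels coupled to M4 in HEK293 cells with BTC-AM dye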). The conditions noted are these: at 10 µM, actives lie on both sides. Put shortly: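 Material: M4/GIRK1/GIRK2 stable HEK293 cell line. Medium: pH 7.3 thallium assay buffer. Dosing: single compound concentration, 10 µM final. Schedule: 1 h dye loading, 2 min kinetic read. Measured by: kinetic fluorescence with BTC-AM dye. Read-out: post-addition slope, 15–24 s, of baseline-normalized fluorescence. Benchmarks: carbachol and DMSO controls.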

A short description of assay [7]: inhibitors of Sendai virus-induced IRF3 signaling, primary screen, TLR/RLR signaling modifier project, cell-based, Sendai virus stimulus, luciferase, 10K MLSCN set (AID 602276;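 active = inhibition at or above 50% at 10 µM; inactive = inhibition below 50%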;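 also: firefly luciferase from ISG56 promoter only with Renilla not read in this screen; 0% = Sendai virus plus DMSO and 100% = medium plus DMSO without virus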). The conditions noted are these: HEK293 RL24 IRF3 luciferase reporter, at 10 µM, stronger effect = higher value. (In a reporter assay the amount or activity of a reporter protein is the signal.)
Assay [8] can be described thus: inhibitors of poly I:C-induced TLR3 signaling, primary screen, cell-based, poly I:C stimulus, luciferase, 10K MLSCN set (AID 602277;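 active = inhibition of the reporter signal at or above 50%; inactive = inhibition below 50%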). The conditions noted are these: HEK293-TLR3 RL24 IRF3 luciferase reporter, at 10 µM, stronger effect = higher value.

Activity calls are given as the source filed them.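 The calls were made as follows, unless noted: active = visual image review flags a hit and inhibition of aggregation exceeds 20%; inconclusive = visual hit but inhibition at or below 20%; inactive = no hit on visual image review.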

Chain of Muscarinic acetylcholine receptor M4 (Homo sapiens) (P08173 whole entry, looked up): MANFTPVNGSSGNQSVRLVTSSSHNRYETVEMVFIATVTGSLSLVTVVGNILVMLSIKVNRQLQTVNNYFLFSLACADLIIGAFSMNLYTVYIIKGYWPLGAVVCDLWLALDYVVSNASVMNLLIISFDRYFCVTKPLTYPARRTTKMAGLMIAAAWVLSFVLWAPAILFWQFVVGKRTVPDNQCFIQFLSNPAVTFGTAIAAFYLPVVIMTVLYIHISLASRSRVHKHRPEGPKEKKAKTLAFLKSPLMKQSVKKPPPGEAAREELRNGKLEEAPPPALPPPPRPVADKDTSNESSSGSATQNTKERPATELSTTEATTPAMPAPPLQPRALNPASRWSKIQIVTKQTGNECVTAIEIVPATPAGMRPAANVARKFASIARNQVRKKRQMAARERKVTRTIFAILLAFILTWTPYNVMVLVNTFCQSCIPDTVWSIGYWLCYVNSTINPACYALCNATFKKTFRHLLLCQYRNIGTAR
Chain of Voltage-gated potassium channel subunit beta-2 (Rattus norvegicus) (P62483 whole entry, looked up): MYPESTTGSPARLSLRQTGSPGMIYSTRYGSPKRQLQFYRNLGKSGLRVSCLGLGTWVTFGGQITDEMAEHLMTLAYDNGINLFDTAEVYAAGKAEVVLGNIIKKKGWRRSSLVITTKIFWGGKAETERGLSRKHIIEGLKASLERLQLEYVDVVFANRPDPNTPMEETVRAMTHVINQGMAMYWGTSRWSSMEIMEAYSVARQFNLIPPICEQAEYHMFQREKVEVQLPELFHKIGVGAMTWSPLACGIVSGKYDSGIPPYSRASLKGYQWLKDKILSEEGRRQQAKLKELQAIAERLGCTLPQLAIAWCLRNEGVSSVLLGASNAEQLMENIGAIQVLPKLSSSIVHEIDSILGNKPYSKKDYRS

For orientation: inhibition means the drop in the measured response relative to a control, in per cent. As for `Cc1cc(NC(=O)CSc2ccc3nnc(-c4cccc(F)c4)n3n2)no1`, in assay [1], the cell count is 619. Besides, the inhibition in assay [1] was -13.6% (inactive); in assay [3] it was -55.4% (inactive); in assay [7], -1.23% (inactive); in assay [8] it was -7.4% (inactive). Also, the inhibition of aggregation in assay [2] is 10.1% (inactive). Also, the nuclei count in assay [2] was 125%; in assay [3], 107%. Further, the fluorescence slope in assay [4] is -0.266 (inactive); in assay [6], 0.00544 (inactive). Moreover, the NADPH fluorescence slope in assay [5] was 1e-08 (inactive).

For `Cn1c2ccccc2c2c(C(=O)NCCCN3CCCC3=O)cn(C3CCCCC3)c(=O)c21`, the cell count in assay [1] was determined as 592. The inhibition was -17.5% (inactive) in assay [1], 20.1% (inactive) in assay [3], 9.9% (inactive) in assay [7] and 15.9% (inactive) in assay [8]. Besides, the inhibition of aggregation in assay [2] is -29.3% (inactive). Further, the values for the nuclei count in assay [2] and in assay [3] were 112% and 110%, respectively. Besides, the fluorescence slope in assay [4] is -0.428 (inactive); in assay [6], 0.00608 (inactive). The NADPH fluorescence slope in assay [5] is 3.4e-05 (inactive).

Take `Cc1nnc(NC(=O)Nc2cccc(Cl)c2)s1`: in assay [1], the cell count worked out at 481. In addition, the inhibition in assay [1] was -9.3% (inactive); in assay [3], 9.5% (inactive); in assay [7], -25% (inactive); in assay [8] it was -88.8% (inactive). The inhibition of aggregation in assay [2] is -4.3% (inactive). The nuclei count in assay [2] was determined as 66.7%; in assay [3] it was 114%. The fluorescence slope is -0.574 (inactive) in assay [4] and 0.00561 (inactive) in assay [6]. Moreover, the NADPH fluorescence slope in assay [5] was -1.8e-05 (inactive).

Regarding `CN(c1ccccc1)S(=O)(=O)c1cc(C(=O)N2CCN(c3ccccn3)CC2)ccc1Cl`, the cell count in assay [1] is 628. The inhibition in assay [1] was 2.4% (inactive); in assay [3], -52.9% (inactive); in assay [7], 15.7% (inactive); in assay [8], 13.1% (inactive). Further, in assay [2], the inhibition of aggregation was -6.5% (inactive). In addition, the nuclei count came out at 134% in assay [2] and 108% in assay [3]. For the same molecule, the values for the fluorescence slope in assay [4] and in assay [6] were -0.475 (inactive) and 0.00416 (inactive), respectively. Also, the NADPH fluorescence slope in assay [5] was -6e-05 (inactive).

As to `CN(C(=O)COC(=O)C1CCN(S(=O)(=O)c2cccs2)CC1)C1CCS(=O)(=O)C1` (stereo not drawn), the cell count in assay [1] came out at 385. Besides, the inhibition in assay [1] is -2.7% (inactive); in assay [3] it was -190% (inactive); in assay [7] it was -5.26% (inactive); in assay [8], 1.49% (inactive). In addition, in assay [2], the inhibition of aggregation is 6% (inactive). Moreover, the nuclei count in assay [2] stood at 51.8%; in assay [3] it was 120%. The fluorescence slope in assay [4] was -0.571 (inactive); in assay [6] it was 0.00447 (inactive). The NADPH fluorescence slope in assay [5] is -4.2e-05 (inactive).

Regarding `CC1(C)CC(=O)C(C=NCCc2ccc(S(N)(=O)=O)cc2)=C(O)C1`, in assay [1], the cell count amounted to 601. Besides, the inhibition in assay [1] was -6.1% (inactive); in assay [3], -11.3% (inactive); in assay [7] it was 13.2% (inactive); in assay [8], 20.3% (inactive). Further, the inhibition of aggregation in assay [2] was -14.5% (inactive). The nuclei count in assay [2] was 114%; in assay [3], 102%. The fluorescence slope in assay [4] was -0.426 (inactive); in assay [6], 0.00589 (inactive). In assay [5], the NADPH fluorescence slope was -8.3e-05 (inactive).

With `CCC(=O)N(Cc1cc2c(C)ccc(C)c2[nH]c1=O)C1CCCCC1`, in assay [1], the cell count is 689. The inhibition in assay [1] is -5.6% (inactive); in assay [3], -36.3% (inactive); in assay [7] it was 13.6% (inactive); in assay [8], 25.2% (inactive). Also, the inhibition of aggregation in assay [2] is 1.1% (inactive). In addition, the nuclei count in assay [2] turned out to be 93.2%; in assay [3], 100%. The fluorescence slope is -0.474 (inactive) in assay [4] and 0.00636 (inactive) in assay [6]. The NADPH fluorescence slope in assay [5] was -3.7e-05 (inactive).

For `COC(=O)c1ccc(NC(=O)CN2C(=O)CSC2=O)cc1`, the cell count in assay [1] worked out at 454. Moreover, the inhibition in assay [1] was 3.1% (inactive); in assay [3], -41% (inactive); in assay [7] it was 7.22% (inactive); in assay [8], 10.7% (inactive). In addition, in assay [2], the inhibition of aggregation was -17.9% (inactive). Also, the results for the nuclei count in assay [2] and in assay [3] were 113% and 109%, respectively. Moreover, the fluorescence slope in assay [4] was -0.404 (inactive); in assay [6] it was 0.00594 (inactive). The NADPH fluorescence slope in assay [5] is -3e-05 (inactive).

With `CN(C(=O)c1ccno1)c1nnc(-c2cnccn2)s1`, the cell count in assay [1] was 596. The inhibition is -10.8% (inactive) in assay [1], -39.5% (inactive) in assay [3], 5.76% (inactive) in assay [7] and 10.1% (inactive) in assay [8]. In assay [2], the inhibition of aggregation is 10.8% (inactive). For the same molecule, the nuclei count in assay [2] worked out at 97.4%; in assay [3] it was 107%. In addition, the fluorescence slope is -0.309 (inactive) in assay [4] and 0.00542 (inactive) in assay [6]. Besides, the NADPH fluorescence slope in assay [5] is -5.2e-05 (inactive).

`O=C(c1ccccc1)N1CCCCC(Sc2nnnn2-c2ccccc2)C1=O` (stereo not drawn): the cell count in assay [1] worked out at 385. The inhibition in assay [1] is -15.4% (inactive); in assay [3], -112% (inactive); in assay [7], 4.27% (inactive); in assay [8], 4.71% (inactive). In addition, in assay [2], the inhibition of aggregation is 28.5% (inactive). Also, the nuclei count in assay [2] is 76.4%; in assay [3] it was 134%. Moreover, the figures for the fluorescence slope in assay [4] and in assay [6] were -0.546 (inactive) and 0.00399 (inactive), respectively. For the same molecule, the NADPH fluorescence slope in assay [5] was -2.4e-05 (inactive).

With `CCOC(=O)N1CCN(C(=O)C(NS(=O)(=O)c2cccc3nsnc23)c2ccccc2)CC1` (stereo not drawn), the cell count in assay [1] is 588. Also, the inhibition was 1.5% (inactive) in assay [1], 51.1% (inactive) in assay [3], 3.16% (inactive) in assay [7] and 9.73% (inactive) in assay [8]. Further, in assay [2], the inhibition of aggregation is 13.3% (inactive). Also, the nuclei count in assay [2] came out at 106%; in assay [3] it was 81.6%. Further, the fluorescence slope is -0.599 (inactive) in assay [4] and 0.0056 (inactive) in assay [6]. Also, in assay [5], the NADPH fluorescence slope is 1.3e-05 (inactive).

Take `O=S(=O)(NCCc1csc(-c2ccccc2)n1)c1ccc2c(c1)OCCO2`: the cell count in assay [1] stood at 363. In addition, the inhibition in assay [1] was -13.3% (inactive); in assay [3], 29.5% (inactive); in assay [7], 14.6% (inactive); in assay [8], 9.91% (inactive). Besides, in assay [2], the inhibition of aggregation is 2.9% (inactive). In addition, the nuclei count in assay [2] came out at 108%; in assay [3] it was 76.2%. Also, the values for the fluorescence slope in assay [4] and in assay [6] were -0.622 (inactive) and 0.00312 (inactive), respectively. The NADPH fluorescence slope in assay [5] is 1e-06 (inactive).

As for `COc1ccccc1S(=O)(=O)n1cc(Cc2ccccc2)c(N)n1`, the cell count in assay [1] worked out at 341. For the same molecule, the inhibition was -21.8% (inactive) in assay [1], -28.1% (inactive) in assay [3], 3.66% (inactive) in assay [7] and 31.1% (inactive) in assay [8]. Besides, the inhibition of aggregation in assay [2] was 0.9% (inactive). The nuclei count came out at 89% in assay [2] and 114% in assay [3]. Besides, the fluorescence slope in assay [4] was -0.493 (inactive); in assay [6], 0.0055 (inactive). In assay [5], the NADPH fluorescence slope was -1.1e-05 (inactive).
